These results are taken from ChEMBL document CHEMBL1133522, “Chiral resolution, pharmacological characterization, and receptor docking of the noncompetitive mGlu1 receptor antagonist (+/-)-2-hydroxyimino- 1a, 2-dihydro-1H-7-oxacyclopropa[b]naphthalene-7a-carboxylic acid ethyl ester” (J Med Chem, 2000).

Assay [1] concerns the target T1, Metabotropic glutamate receptor 1 (Homo sapiens, UniProt Q13255). The assay can be described thus: Inhibition of Quisqualate-Induced PI Hydrolysis measured in CHO Metabotropic glutamate receptor 1 Expressing Cells. The assay is classed as functional. In outline:
(§1)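 Human mGlu1b receptor, cloned and stably expressed in CHO cells. Inhibition of quisqualate-stimulated phosphoinositol hydrolysis. Each data point is a triplicate measurement from at least three independent experiments, given as mean ± SEM. Four-parameter logistic fit of concentration–response curves gives IC50 with 95% confidence intervals. Highest concentration tested was 30 µM, or 100 µM where solubility allowed.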
Target sequence in this assay (Q13255 whole entry): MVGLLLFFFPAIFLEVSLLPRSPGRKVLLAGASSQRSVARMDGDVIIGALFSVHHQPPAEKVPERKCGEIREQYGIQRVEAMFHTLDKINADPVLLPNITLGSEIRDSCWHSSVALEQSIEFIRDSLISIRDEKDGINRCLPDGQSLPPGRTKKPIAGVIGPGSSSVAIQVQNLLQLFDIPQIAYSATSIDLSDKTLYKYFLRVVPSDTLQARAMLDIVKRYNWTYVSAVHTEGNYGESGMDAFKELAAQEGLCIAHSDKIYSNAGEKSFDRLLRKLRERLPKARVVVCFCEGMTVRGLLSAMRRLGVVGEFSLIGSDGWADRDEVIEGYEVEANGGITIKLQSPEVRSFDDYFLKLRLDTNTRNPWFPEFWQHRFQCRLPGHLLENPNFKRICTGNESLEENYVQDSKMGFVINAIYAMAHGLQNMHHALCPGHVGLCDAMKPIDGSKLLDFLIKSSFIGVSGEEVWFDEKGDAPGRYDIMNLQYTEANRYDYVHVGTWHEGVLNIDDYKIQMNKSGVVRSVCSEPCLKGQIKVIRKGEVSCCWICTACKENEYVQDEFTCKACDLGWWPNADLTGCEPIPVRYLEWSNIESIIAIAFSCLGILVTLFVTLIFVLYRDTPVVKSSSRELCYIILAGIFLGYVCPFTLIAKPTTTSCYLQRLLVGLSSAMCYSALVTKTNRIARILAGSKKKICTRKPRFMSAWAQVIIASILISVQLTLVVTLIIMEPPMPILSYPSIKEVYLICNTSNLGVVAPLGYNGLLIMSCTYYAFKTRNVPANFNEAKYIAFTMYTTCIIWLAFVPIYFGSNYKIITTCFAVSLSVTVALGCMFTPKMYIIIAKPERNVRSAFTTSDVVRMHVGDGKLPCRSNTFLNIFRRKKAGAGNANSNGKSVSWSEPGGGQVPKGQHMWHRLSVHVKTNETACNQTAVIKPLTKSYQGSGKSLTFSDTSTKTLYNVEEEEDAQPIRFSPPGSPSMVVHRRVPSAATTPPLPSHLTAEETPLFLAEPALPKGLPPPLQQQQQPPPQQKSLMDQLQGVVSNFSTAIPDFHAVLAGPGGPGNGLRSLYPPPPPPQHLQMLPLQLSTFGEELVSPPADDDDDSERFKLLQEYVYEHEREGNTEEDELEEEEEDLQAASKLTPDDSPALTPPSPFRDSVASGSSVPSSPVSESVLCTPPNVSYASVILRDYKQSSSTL

Assay [2] deals with T1, Metabotropic glutamate receptor 1. As to the kind of experiment: Inhibition of Quisqualate-Induced PI Hydrolysis measured in CHO Metabotropic glutamate receptor 1 Expressing Cells at a concentration of 30 uM; ne means No effect. The assay is classed as functional. In outline: as §1
Target sequence in this assay (Q13255 whole entry): as above
The target is the same in assay [3]. The note with it: CHO; 100 uM.
Target sequence in this assay (Q13255 19-1194 limits assumed): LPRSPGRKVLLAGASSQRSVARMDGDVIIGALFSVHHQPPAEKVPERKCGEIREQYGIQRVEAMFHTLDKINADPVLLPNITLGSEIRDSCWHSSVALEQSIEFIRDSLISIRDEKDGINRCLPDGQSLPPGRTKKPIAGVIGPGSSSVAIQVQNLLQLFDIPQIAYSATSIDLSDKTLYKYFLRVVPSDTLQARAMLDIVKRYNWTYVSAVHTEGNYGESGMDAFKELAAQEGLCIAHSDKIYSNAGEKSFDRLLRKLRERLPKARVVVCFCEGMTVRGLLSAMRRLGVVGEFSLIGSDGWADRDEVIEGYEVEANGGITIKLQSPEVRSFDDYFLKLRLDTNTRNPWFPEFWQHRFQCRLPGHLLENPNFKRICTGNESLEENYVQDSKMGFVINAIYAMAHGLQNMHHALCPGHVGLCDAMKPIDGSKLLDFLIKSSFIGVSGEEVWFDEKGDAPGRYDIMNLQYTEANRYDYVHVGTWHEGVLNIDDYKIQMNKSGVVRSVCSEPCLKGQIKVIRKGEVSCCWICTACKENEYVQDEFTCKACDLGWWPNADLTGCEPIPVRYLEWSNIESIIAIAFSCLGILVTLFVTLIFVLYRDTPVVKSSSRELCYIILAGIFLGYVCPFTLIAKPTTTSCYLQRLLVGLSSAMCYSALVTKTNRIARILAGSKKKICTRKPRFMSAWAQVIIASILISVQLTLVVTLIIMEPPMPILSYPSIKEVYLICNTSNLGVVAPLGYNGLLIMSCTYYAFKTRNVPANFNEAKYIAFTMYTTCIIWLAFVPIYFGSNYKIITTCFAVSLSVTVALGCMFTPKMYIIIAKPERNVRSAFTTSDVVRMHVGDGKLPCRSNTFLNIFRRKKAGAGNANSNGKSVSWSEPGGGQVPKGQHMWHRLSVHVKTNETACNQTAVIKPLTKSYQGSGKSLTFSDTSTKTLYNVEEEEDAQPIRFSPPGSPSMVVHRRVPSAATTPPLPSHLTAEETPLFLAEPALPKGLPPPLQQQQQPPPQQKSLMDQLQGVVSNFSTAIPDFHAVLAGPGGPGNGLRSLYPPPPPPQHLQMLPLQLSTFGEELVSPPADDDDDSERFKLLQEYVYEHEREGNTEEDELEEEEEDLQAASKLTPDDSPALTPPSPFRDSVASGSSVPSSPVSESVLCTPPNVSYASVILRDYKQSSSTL

With `CCOC(=O)[C@]12C[C@H]1/C(=N\O)c1ccccc1O2`, the IC50 in assay [1] was determined as 1500 nM.

On to `COC(=O)[C@H](Cc1ccccc1)NC(=O)C12CC1/C(=N\O)c1ccccc1O2` (mixture of isomers), for which half-maximal inhibition in assay [1] (IC50) required 1200 nM.

In the case of `COC(=O)[C@@H](Cc1ccccc1)NC(=O)[C@@]12C[C@@H]1/C(=N\O)c1ccccc1O2`, in assay [2], the IC50 result is given as “Not Active”.

As for `CCOC(=O)[C@@]12CC1/C(=N\O)c1ccccc1O2` (stereo partly drawn), the inhibition in assay [3] came out at 53%. In assay [2], the IC50 entry is “Not Active”.

Take `COC(=O)[C@@H](Cc1ccccc1)NC(=O)C12CC1/C(=N\O)c1ccccc1O2` (mixture of isomers): in assay [1], inhibition was half-maximal at 1400 nM (IC50).

On to `CCOC(=O)C12CC1/C(=N\O)c1ccccc1O2` (racemic), for which half-maximal inhibition in assay [1] (IC50) required 3400 nM.

For `COC(=O)[C@H](Cc1ccccc1)NC(=O)[C@]12C[C@H]1/C(=N\O)c1ccccc1O2`, in assay [1], half-maximal inhibition (IC50) required 430 nM.
